Series [1] relates to L1210. In words: Antitumor activity against mouse L1210 cells allografted in mouse assessed as mean survival time at 10 mg/kg, ip after 9 days. The format is functional. Conditions: route intraperitoneal. The gist of the method: (§1)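 Mice bearing ip-implanted L1210 ascites cells dosed ip daily for 9 days, run by NCI contractors. Activity was expressed as % T/C, the mean survival time of treated over control animals as a percent, with >125% taken as active. Deaths at a given dose were recorded as toxicity.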

Series [2] relates to Mus musculus. The experiment in a line: Antifertility activity in male Swiss albino mouse assessed as viable conceptus at 10 mg/kg, po qd administered for 5 days followed by mating measured after 4 weeks. The format is functional, organism-based. Set-up: dose 10 mg/kg. The gist of the method: (§2)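 Male Swiss albino mice, 4–6 per group, dosed ip or orally by gavage for five consecutive days (10, 15, 22.5 or 33.8 mg/kg), then serially mated with females over successive mating periods against control groups. Read-outs were nonpregnant/total females and viable/total conceptus per period. Student's t test versus control (p < 0.05) was used only for groups with at least two pregnant females.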

The subject of series [3] is Mus musculus. In words: Antifertility activity in male Swiss albino mouse assessed as viable conceptus at 10 mg/kg, ip qd administered for 5 days followed by mating measured after 1 week. The format is functional, organism-based. Set-up: dose 10 mg/kg. The gist of the method:
as §2

Series [4] concerns Mus musculus. The experiment in a line: Antifertility activity in male Swiss albino mouse assessed as nonpregnant female mouse at 10 mg/kg, ip qd administered for 5 days followed by mating measured after 3 weeks. The format is functional, organism-based. Set-up: dose 10 mg/kg. The method, boiled down: as §2
The subject of series [5] is Mus musculus. In words: Antifertility activity in male Swiss albino mouse assessed as reduction of litter size at 10 mg/kg, po administered for 5 days followed by mating measured for 2 weeks. It counts as functional, organism-based. Set-up: dose 10 mg/kg. The method, boiled down: as §2
A short description of series [6]: Octanol-water partition coefficient, log P of the compound. The format is physicochemical. The gist of the method:
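Shake-flask partitioning: 0.5 g solute in 50.0 mL each of 1-octanol and water, shaken 18 h at 24 °C. Layers were separated, filtered and evaporated (octanol removed as its water azeotrope), dried at 70 °C and weighed. Concentrations were determined gravimetrically.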

The test system of series [7] is Mus musculus. The experiment in a line: Toxicity in mouse allografted with mouse L1210 cells assessed as death at 20 mg/kg, ip. The format is organism-based. Set-up: dose 20 mg/kg, route intraperitoneal. The settings on record: in vivo. The method, boiled down: as §1
The nature of series [8]: Solubility of the compound in water. It counts as physicochemical. The settings on record: buffer. The gist of the method:
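Saturated aqueous solutions were shaken 23 h at 24 °C. The dissolved amount was determined gravimetrically after evaporation and drying at 70 °C.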

In series [9] the test system is Mus musculus. In words: Antifertility activity in male Swiss albino mouse assessed as viable conceptus at 10 mg/kg, ip qd administered for 5 days followed by mating measured after 4 weeks. The format is functional, organism-based. Set-up: dose 10 mg/kg. The method, boiled down:
as §2

The subject of series [10] is Mus musculus. The experiment in a line: Antifertility activity in male Swiss albino mouse assessed as nonpregnant female mouse at 33.8 mg/kg, ip qd administered for 5 days followed by mating measured after 4 weeks. The format is functional, organism-based. Further details: dose 33.8 mg/kg. The gist of the method: as §2
Series [11] deals with Mus musculus. In words: Antifertility activity in male Swiss albino mouse assessed as nonpregnant female mouse at 22.5 mg/kg, ip qd administered for 5 days followed by mating measured after 5 weeks. It counts as functional, organism-based. Further details: dose 22.5 mg/kg. The gist of the method:
as §2

Series [12] concerns Mus musculus. The experiment in a line: Antifertility activity in male Swiss albino mouse assessed as nonpregnant female mouse at 33.8 mg/kg, ip qd administered for 5 days followed by mating measured after 1 week. Further details: dose 33.8 mg/kg. It counts as functional, organism-based. The method, boiled down:
as §2

Series [13] deals with Mus musculus. The experiment in a line: Antifertility activity in male Swiss albino mouse assessed as nonpregnant female mouse at 10 mg/kg, ip qd administered for 5 days followed by mating measured after 4 weeks. It counts as functional, organism-based. Set-up: dose 10 mg/kg. The method, boiled down: as §2
In series [14] the test system is Mus musculus. The experiment in a line: Antifertility activity in male Swiss albino mouse assessed as viable conceptus at 33.8 mg/kg, po qd administered for 5 days followed by mating measured after 3 weeks. It counts as functional, organism-based. Further details: dose 33.8 mg/kg. The gist of the method: as §2
Series [15] relates to Mus musculus. The experiment in a line: Antifertility activity in male Swiss albino mouse assessed as nonpregnant female mouse at 15 mg/kg, po qd administered for 5 days followed by mating measured after 5 weeks. The format is functional, organism-based. Set-up: dose 15 mg/kg. The gist of the method:
as §2

Series [16] has as its system Mus musculus. The experiment in a line: Antifertility activity in male Swiss albino mouse assessed as nonpregnant female mouse at 33.8 mg/kg, ip qd administered for 5 days followed by mating measured after 3 weeks. The format is functional, organism-based. Further details: dose 33.8 mg/kg. The gist of the method: as §2
The test system of series [17] is Mus musculus. The experiment in a line: Antifertility activity in male Swiss albino mouse assessed as nonpregnant female mouse at 22.5 mg/kg, po qd administered for 5 days followed by mating measured after 3 weeks. The format is functional, organism-based. Set-up: dose 22.5 mg/kg. The gist of the method: as §2
For series [18], the system named is Mus musculus. In words: Antifertility activity in male Swiss albino mouse assessed as nonpregnant female mouse at 33.8 mg/kg, po qd administered for 5 days followed by mating measured after 1 week. The format is functional, organism-based. Further details: dose 33.8 mg/kg. The method, boiled down: as §2
The subject of series [19] is Mus musculus. The experiment in a line: Antifertility activity in male Swiss albino mouse assessed as nonpregnant female mouse at 15 mg/kg, ip qd administered for 5 days followed by mating measured after 1 week. It counts as functional, organism-based. Set-up: dose 15 mg/kg. The gist of the method: as §2
Series [20] deals with Mus musculus. In words: Antifertility activity in male Swiss albino mouse assessed as nonpregnant female mouse at 33.8 mg/kg, po qd administered for 5 days followed by mating measured after 5 weeks. It counts as functional, organism-based. Set-up: dose 33.8 mg/kg. The gist of the method:
as §2

For series [21], the system named is Mus musculus. In words: Antifertility activity in male Swiss albino mouse assessed as nonpregnant female mouse at 22.5 mg/kg, po qd administered for 5 days followed by mating measured after 5 weeks. The format is functional, organism-based. Further details: dose 22.5 mg/kg. The gist of the method:
as §2

Series [22] deals with Mus musculus. The experiment in a line: Antifertility activity in male Swiss albino mouse assessed as nonpregnant female mouse at 33.8 mg/kg, ip qd administered for 5 days followed by mating measured after 2 weeks. Set-up: dose 33.8 mg/kg. It counts as functional, organism-based. The method, boiled down:
as §2

For series [23], the system named is Mus musculus. The experiment in a line: Antifertility activity in male Swiss albino mouse assessed as nonpregnant female mouse at 15 mg/kg, po qd administered for 5 days followed by mating measured after 1 week. The format is functional, organism-based. Set-up: dose 15 mg/kg. The method, boiled down: as §2
For series [24], the system named is Mus musculus. In words: Antifertility activity in male Swiss albino mouse assessed as viable conceptus at 15 mg/kg, ip administered for 5 days followed by mating measured after 5 weeks. The format is functional, organism-based. Set-up: dose 15 mg/kg. The method, boiled down:
as §2

The test system of series [25] is Mus musculus. The experiment in a line: Antifertility activity in male Swiss albino mouse assessed as nonpregnant female mouse at 10 mg/kg, […] administered for 5 days followed by mating measured after 1 week. The format is functional, organism-based. Further details: dose 10 mg/kg. The gist of the method:
as §2

Series [26] relates to Mus musculus. In words: Toxicity in mouse allografted with mouse L1210 cells assessed as death at 200 mg/kg, ip. It counts as organism-based. Set-up: dose 200 mg/kg, route intraperitoneal. The settings on record: in vivo. The method, boiled down: as §1
The subject of series [27] is Mus musculus. The experiment in a line: Antifertility activity in male Swiss albino mouse assessed as viable conceptus at 10 mg/kg, ip administered for 5 days followed by mating measured after 5 weeks. It counts as functional, organism-based. Set-up: dose 10 mg/kg. The gist of the method:
as §2

Series [28] relates to Mus musculus. The experiment in a line: Antifertility activity in male Swiss albino mouse assessed as nonpregnant female mouse at 10 mg/kg, ip qd administered for 5 days followed by mating measured after 2 weeks. Set-up: dose 10 mg/kg. The format is functional, organism-based. The gist of the method: as §2
In series [29] the test system is Mus musculus. The experiment in a line: Antifertility activity in male Swiss albino mouse assessed as viable conceptus at 22.5 mg/kg, ip qd administered for 5 days followed by mating measured after 2 weeks. It counts as functional, organism-based. Further details: dose 22.5 mg/kg. The gist of the method:
as §2

For series [30], the system named is Mus musculus. In words: Antifertility activity in male Swiss albino mouse assessed as nonpregnant female mouse at 33.8 mg/kg, ip qd administered for 5 days followed by mating measured after 5 weeks. It counts as functional, organism-based. Further details: dose 33.8 mg/kg. The gist of the method:
as §2

The subject of series [31] is L1210. The experiment in a line: Antitumor activity against mouse L1210 cells allografted in mouse assessed as mean survival time at 50 mg/kg, ip after 9 days. The format is functional. Conditions: route intraperitoneal. The gist of the method:
as §1

Series [32] relates to Mus musculus. The experiment in a line: Antifertility activity in male Swiss albino mouse assessed as nonpregnant female mouse at 22.5 mg/kg, ip qd administered for 5 days followed by mating measured after 1 week. Further details: dose 22.5 mg/kg. It counts as functional, organism-based. The method, boiled down: as §2
Series [33] deals with Mus musculus. The experiment in a line: Antifertility activity in male Swiss albino mouse assessed as viable conceptus at 22.5 mg/kg, ip qd administered for 5 days followed by mating measured after 3 weeks. The format is functional, organism-based. Further details: dose 22.5 mg/kg. The gist of the method: as §2
The test system of series [34] is Mus musculus. In words: Antifertility activity in male Swiss albino mouse assessed as viable conceptus at 10 mg/kg, ip qd administered for 5 days followed by mating measured after 3 weeks. The format is functional, organism-based. Set-up: dose 10 mg/kg. The gist of the method: as §2

Activity calls are given as the source filed them. The calls are words filed in the database; no cut-off is given here.

With `O=P(NC12CC3CC(CC(C3)C1)C2)(N1CC1)N1CC1`, the T/C (commonly the ratio of treated to control) in the series on L1210 [1] is reported as 244%. Besides, the outcome in the series on Mus musculus [2] was inactive. For the same compound, the result with Mus musculus [3], in the series on Mus musculus [4] and in the series on Mus musculus [5] was Active. Moreover, the log partition coefficient (logP) (as a rule, a log measure of how a compound divides between an organic and an aqueous phase) in series [6] is 1.45. Moreover, the Activity result in the series with Mus musculus [7] is reported as “Toxic”. The compound also registered a solubility in series [8] of 0.13%.

As to `O=P(N1CC1)(N1CC1)C12CC3CC(CC(C3)C1)C2`, the outcome in the series on Mus musculus [9], in the series on Mus musculus [11], in the series with Mus musculus [13], with Mus musculus [14], in the series on Mus musculus [15] and in the series with Mus musculus [17] was inactive. In addition, the result in the series on Mus musculus [18], in the series on Mus musculus [20], in the series on Mus musculus [21], with Mus musculus [23], in the series on Mus musculus [24] and in the series with Mus musculus [25] was inactive. Also, the result with Mus musculus [27], in the series on Mus musculus [28], in the series on Mus musculus [29] and in the series on Mus musculus [34] was inactive. Also, the result in the series with Mus musculus [10], in the series with Mus musculus [12], in the series with Mus musculus [16], in the series with Mus musculus [19], in the series with Mus musculus [22] and in the series on Mus musculus [3] was Active. Also, the outcome in the series with Mus musculus [30], in the series with Mus musculus [32] and with Mus musculus [33] was Active. The Activity entry in the series on Mus musculus [26] is on record as “Toxic”. In series [6], this compound yielded a logP of 0.88. The T/C with L1210 [31] came out at 243%. This compound returned a solubility in [8] of 0.94%.
